Shown are actives, neighbours in structure and some others; about 2% of the full set was active somewhere.
M1 ag: human M1 muscarinic receptor agonists, primary screen, Fluo-8 calcium fluorescence, CHO-K1 cells, HTS; Muscarinic acetylcholine receptor M1 (Homo sapiens), P11229; CHO-K1 hM1, agonist mode; 0% DMSO, 100% acetylcholine EC100; activation, % at 3 µM; 0.33% of 360,000 active; AID 588814, 2011;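 active = activation above the run's mean compound activation plus 3 SD, cut at about 16% in these data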;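 also: peak over basal fluorescence ratio within a 140 s kinetic read after compound addition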
Target sequence (P11229 whole entry, looked up): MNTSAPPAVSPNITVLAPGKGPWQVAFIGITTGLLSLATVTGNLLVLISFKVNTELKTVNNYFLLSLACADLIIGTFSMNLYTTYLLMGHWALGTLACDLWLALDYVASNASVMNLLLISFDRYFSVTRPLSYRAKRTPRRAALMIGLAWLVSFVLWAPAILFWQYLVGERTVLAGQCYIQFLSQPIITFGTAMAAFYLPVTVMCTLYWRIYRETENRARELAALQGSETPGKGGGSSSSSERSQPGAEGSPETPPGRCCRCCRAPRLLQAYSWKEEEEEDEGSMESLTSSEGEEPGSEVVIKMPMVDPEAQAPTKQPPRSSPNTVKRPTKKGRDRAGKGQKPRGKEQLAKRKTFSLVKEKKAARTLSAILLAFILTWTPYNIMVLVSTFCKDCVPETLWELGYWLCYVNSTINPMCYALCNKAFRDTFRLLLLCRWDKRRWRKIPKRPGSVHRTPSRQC
CHRM5 antagonist: human M5 muscarinic receptor antagonists, primary screen, CHO cells, Fluo-8 calcium fluorescence; CHO-hM5 cells, ACh EC80; Muscarinic acetylcholine receptor M5 (Homo sapiens), P08912; inhibition, % at 3 µM; 0.59% of 360,000 active;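 active = inhibition above a per-plate cutoff, the mean of that plate's test compounds plus 3 SD, cut at about 27% in these data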;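 also: 0% = acetylcholine EC80 with DMSO and 100% = DMSO without agonist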
M5 PAM: human M5 muscarinic receptor positive allosteric modulators, primary screen, CHO-K1 cells, Fluo-8 calcium fluorescence; activation, % at 3 µM; Muscarinic acetylcholine receptor M5 (Homo sapiens), P08912; CHO-K1 hM5, ACh EC20 PAM; 0% = ACh EC20, 100% = ACh EC100; 0.3% of 360,000 active;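 active = activation above the run cutoff, the mean activation of all test compounds plus 3 SD, cut at about 18% in these data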
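Assay system: CHO-K1 hM5 cells / Incubation: Fluo-8 loading 80 min at 37 °C plus 30 min room temperature / Technique: Fluo-8 calcium dye fluorescence, kinetic read / Repeats: single replicate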
M1 PAM: human M1 muscarinic receptor positive allosteric modulators, primary screen, CHO-K1 cells, Fluo-8 calcium fluorescence, 1536-well; CHO-K1 hM1, ACh EC20; 0% = ACh EC20, 100% = maximal ACh; activation, % at 3 µM; 0.088% of 360,000 active; in the data active = activation above about 19%, passing the limit was not always enough
M5 ag: human M5 muscarinic receptor agonists, primary screen, CHO-K1 cells, Fluo-8 calcium fluorescence | AID 624037, 2012 | activation, % at 3 µM | Muscarinic acetylcholine receptor M5 (Homo sapiens), P08912 | CHO-K1 hM5 cells; 0% DMSO wells, 100% maximal acetylcholine response | 0.19% of 360,000 active;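 active = activation above the run's mean over test compounds plus 3 SD, cut at about 23% in these data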;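 also: signal is peak over basal fluorescence ratio across the kinetic read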
M1 antag: human M1 muscarinic receptor antagonists, primary screen, CHO-K1 cells, Fluo-8 calcium fluorescence, 1536-well | inhibition, % at 3 µM | CHO-K1 hM1, ACh EC80 antagonist | 1.3% of 360,000 active;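 active = percent inhibition above its own plate's cutoff, namely the mean of that plate's compound wells plus 3 SD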;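 also: peak over basal fluorescence ratio during 140 s after agonist addition; 0% = ACh EC80 plus DMSO and 100% = DMSO alone without agonist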
Numbers without * were called inactive.

What do the screens show for `CCN(CC)C(=O)C1CCCN(c2ncnc3c2cnn3-c2cccc(C)c2)C1` (centres undefined)?
M1 ag: -4.7; CHRM5 antagonist: 4.5; M5 PAM: -13.5; M1 PAM: -1.9; M5 ag: 0.7; M1 antag: 1.6

What do the screens show for `CSCCC(NS(=O)(=O)c1cccc(C(F)(F)F)c1)C(=O)N(C)Cc1ccc2c(c1)OCCO2` (centres undefined)?
M1 ag: -1.2; CHRM5 antagonist: 11.2; M5 PAM: -22.7; M1 PAM: -14.4; M5 ag: 2.5; M1 antag: 37.9*

How did COc1ccccc1C(=O)NNC(=S)NC(=O)c1sc2ccccc2c1Cl do in these assays?
M1 ag: 22.2*; CHRM5 antagonist: 3.1; M5 PAM: 1.6; M1 PAM: -5.0; M5 ag: 1.6; M1 antag: -0.4

How did COc1ccc(S(=O)(=O)Nc2ccc3c(c2)C(=O)N([C@H](C)CO)C[C@H](C)[C@@H](CN(C)Cc2ccncc2)OCCCC[C@@H](C)O3)cc1 do in these assays?
M1 ag: -8.9; CHRM5 antagonist: -2.1; M5 PAM: 3.8; M1 PAM: 2.3; M5 ag: -0.1; M1 antag: -9.3

Results for O=C1Nc2ccccc2-c2nnnn2C1N1CCC(Cc2ccccc2)CC1 (centres undefined) ?
CHRM5 antagonist: -6.0; M5 PAM: -8.8; M5 ag: 2.7

Results for COc1ccc(-c2cc(C(F)(F)F)nc(S(=O)(=O)CCCC(=O)Nc3cccc(O)c3)n2)cc1OC ?
M1 ag: -8.6; CHRM5 antagonist: 27.2*; M5 PAM: -10.7; M1 PAM: -9.6; M5 ag: -1.3; M1 antag: 8.1

How did Cc1cc2cc(CNC(=O)c3ccc(S(=O)(=O)N4CCOCC4)cc3)ccc2n1C do in these assays?
M1 ag: -10.1; CHRM5 antagonist: 1.7; M5 PAM: -7.0; M1 PAM: -31.4; M5 ag: -2.1; M1 antag: 75.8*

Results for CCCCNC(=O)C1(C)CCCCN1Cc1ccc(OCc2ccccc2)cc1 (centres undefined) ?
M1 ag: -8.0; CHRM5 antagonist: -2.3; M5 PAM: -2.9; M1 PAM: -5.3; M5 ag: -1.7; M1 antag: -4.2

How did CC(C)NC1CCC(Nc2ccnc3cc(Cl)ccc23)CC1 (centres undefined) do in these assays?
M1 ag: -8.9; CHRM5 antagonist: 0.7; M5 PAM: -5.8; M1 PAM: -7.8; M5 ag: -4.2; M1 antag: 0.9

How did COc1ccccc1N(C)S(=O)(=O)c1ccc(C(=O)NCc2ccc3c(c2)OCO3)cc1 do in these assays?
M1 ag: -4.6; CHRM5 antagonist: 8.0; M5 PAM: -14.8; M1 PAM: -8.5; M5 ag: 3.4; M1 antag: 18.3

Results for C[C@H](O)[C@@H]1C(=O)N2CCc3ccc(-c4ccccc4)cc3[C@@H]2C[C@@H]1N(C)C(=O)NC1CCCCC1 ?
M1 ag: -9.5; CHRM5 antagonist: 8.5; M5 PAM: -4.8; M1 PAM: -9.9; M5 ag: 0.2; M1 antag: 41.8*

How did O=C1NC[C@H](Cc2ccc(O)cc2)N(C[C@@H]2CCCN2C[C@H](Cc2ccc(O)cc2)N2C[C@H](Cc3ccccc3)N(CCc3ccccc3)C(=O)C2=O)C1=O do in these assays?
CHRM5 antagonist: 5.3; M5 PAM: -1.5; M5 ag: -1.3

What do the screens show for `CC(C)C[C@H]1CN(CCCC[C@H]2CNC(=O)C(=O)N2Cc2ccccc2)C(=O)C(=O)N1CCC1CCCCC1`?
CHRM5 antagonist: -10.9; M5 PAM: 2.3; M5 ag: -1.2

How did O=[N+]([O-])c1ccc(Br)c(CN2CCN(c3ncc(Cc4ccccc4)cn3)CC2)c1 do in these assays?
CHRM5 antagonist: -0.4; M5 PAM: -5.4; M5 ag: -2.9

Results for Cc1ccc(S(=O)(=O)N2C[C@]3(O)C[C@@H]4C(=O)N(c5ccccc5)C(=O)[C@@H]4C[C@]3(OC(=O)NCC3CCCCC3)C2)cc1 ?
M1 ag: -1.5; CHRM5 antagonist: -6.8; M5 PAM: -2.0; M1 PAM: -0.3; M5 ag: -0.2; M1 antag: -4.7

How did Cc1cc(C)c(S(=O)(=O)N2CCCC(C(=O)NCc3cccnc3)C2)c(C)c1 (centres undefined) do in these assays?
M1 ag: -4.3; CHRM5 antagonist: 12.8; M5 PAM: -6.3; M1 PAM: -15.9; M5 ag: -4.7; M1 antag: 34.2*

Results for Cc1ccc(NC(=O)N2C3CCCC2CC(NC(=O)C(C)(C)C)C3)cc1 (centres undefined) ?
M1 ag: -8.8; CHRM5 antagonist: 0.3; M5 PAM: -1.6; M1 PAM: -7.9; M5 ag: -19.8; M1 antag: 20.2

What do the screens show for `O=c1ccc2cc(O)c(O)cc2o1`?
M1 ag: -0.6; CHRM5 antagonist: 3.6; M5 PAM: -11.8; M1 PAM: -2.4; M5 ag: 24.9*; M1 antag: -27.6

What do the screens show for `COc1ccccc1C(=O)N1CCN(C(=O)[C@H]2O[C@@H](n3ccc(N)nc3=O)[C@H](O)[C@@H]2O)CC1`?
M1 ag: 1.0; CHRM5 antagonist: 9.1; M5 PAM: -8.8; M1 PAM: 4.8; M5 ag: 1.9; M1 antag: -37.7

Results for CC(CCCN1CCCC1)Nc1ccnc2cc(Cl)ccc12 (centres undefined) ?
M1 ag: -9.3; CHRM5 antagonist: 13.6; M5 PAM: -5.0; M1 PAM: -30.9; M5 ag: -9.2; M1 antag: 57.6*

Results for O=C(Nc1ccc(Cl)c(Cl)c1)Nc1ccccc1O ?
M1 ag: 1.9; CHRM5 antagonist: 42.5*; M5 PAM: -24.7; M1 PAM: -7.4; M5 ag: 3.4; M1 antag: 19.1

What do the screens show for `COc1cccc(C(=O)C[n+]2ccccc2/C=N/O)c1`?
M1 ag: -10.8; CHRM5 antagonist: -0.2; M5 PAM: -9.4; M1 PAM: -20.2; M5 ag: -4.7; M1 antag: 26.9*

How did O=C(CCC1CCN(Cc2nccs2)CC1)Nc1ccccc1 do in these assays?
M1 ag: -6.4; CHRM5 antagonist: 28.7*; M5 PAM: -8.6; M1 PAM: -0.9; M5 ag: -0.9; M1 antag: -9.2

Results for O=C(N/N=C/CCc1ccccc1)c1ccc(CN2c3cccc4cccc(c34)S2(=O)=O)cc1 ?
M1 ag: 21.0*; CHRM5 antagonist: -1.6; M5 PAM: 8.8; M1 PAM: 16.8; M5 ag: 1.1; M1 antag: -11.1

Screening data: PubChem, The Scripps Research Institute Molecular Screening Center
